Assay results taken from publication PMC9924909 (Brain, 2022).
“And” between values parts separate entries of the source, which are not always exact repeats. Identical values can stand only once. “Also recorded” adds a separate entry of the source.

How the values were obtained:
[1] = test system: adults with GD3; test: Vineland Adaptive Behavior Scale II; type: in vivo, human; conditions: over 1 year of venglustat treatment
[2] = test system: CYP3A; conditions: no reference given; cited from earlier work
[3] = test system: adults with GD3; test: Resting functional MRI connectivity; type: in vivo, human
Summary of the method: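 Resting-state BOLD fMRI at baseline, Week 26 and Week 52, analysed centrally and blinded. Regions of interest came from FreeSurfer segmentation masks, using parcellation of the baseline high-resolution 3D-T1 image. Full and partial connectivity were computed between resting-state networks 1, 2, 3, 6, 7 and 8 using published template maps.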

[4] = test system: plasma glucosylceramide; conditions: cited from earlier work
[5] = Venglustat plasma pharmacokinetics, LEAP trial; type: in vivo, human; conditions: for plasma venglustat concentration, mean (SD): 10 patients (Patient 9 excluded); for plasma venglustat concentration, Patient 9: single patient with low exposure
Summary of the method: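 Plasma sampled on Day 1 pre-dose and at 1, 2, 4, 8 and 24 h. Further samples taken 2–4 h post-dose at Weeks 4, 26 and 52, and pre-dose at Weeks 12 and 39. Oral test compound 15 mg once daily. […] Values below LLOQ entered as 0.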

[6] = Venglustat CSF pharmacokinetics, LEAP trial; type: in vivo, human; conditions: for CSF venglustat concentration, mean (SD): 10 patients (Patient 9 excluded); for CSF venglustat concentration, Patient 9: single patient with low exposure
Summary of the method: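 CSF for drug levels collected pre-dose on Day 1 and 2–4 h post-dose at Weeks 4, 26 and 52 (reported as ~4 h), while on oral test compound 15 mg once daily. Concentrations summarised descriptively, with one patient excluded from summary statistics. Values below LLOQ entered as 0.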

[7] = test system: adults with GD3; test: Systemic manifestations of GD; type: in vivo, human
Summary of the method: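 Haemoglobin, platelet count, and liver and spleen volumes assessed per standard clinical practice over 1 year of daily oral test compound 15 mg plus maintenance IV enzyme replacement. Bone mineral density measured by DXA; bone marrow burden scored from lumbar spine and femur MRI. Lung function followed ATS standards: spirometry (FVC, FEV₁), total lung capacity and carbon monoxide diffusing capacity.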

[8] = test system: adults with GD3; test: Brain volumetric MRI, tensor-based morphometry; type: in vivo, human
Summary of the method: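 MRI of brain and brainstem (at least T1 and T2) at baseline, Week 26 and Week 52 on 1.5 or 3 T scanners, read centrally by a reviewer blinded to patient and time point. FreeSurfer parcellation. Tensor-based morphometry: symmetric log-demons registration of baseline/follow-up pairs with a cross-correlation metric. The Jacobian determinant integrated over each region gives the rate of volume change.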

[9] = test system: glucosylsphingosine; test: Glucosylsphingosine concentration in plasma and CSF, LEAP trial; type: in vivo, human
Summary of the method: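 CSF collected by lumbar puncture at baseline and Weeks 1, 4, 26, 52; plasma at baseline and Weeks 1, 4, 12, 26, 39, 52. Dosing was oral test compound 15 mg once daily with maintenance IV enzyme replacement. LLOQ: glucosylceramide 0.1 μg/ml plasma, 2.0 ng/ml CSF; glucosylsphingosine 5.0 ng/ml plasma, 5 pg/ml CSF. Change from baseline summarised as median percentage with interquartile range and 95% CI.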

[10] = test system: glucosylceramide synthase; conditions: cited from earlier work
[11] = test system: mouse models of neurological GD; conditions: cited from earlier work
[12] = test system: monosialodihexosylganglioside; test: Monosialodihexosylganglioside in CSF; type: in vivo, human; conditions: Weeks 4, 26 and 52; measurable at baseline in eight of 11 patients
Summary of the method: (§1)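 Exploratory CSF biomarkers quantified in CSF taken by lumbar puncture at baseline and Weeks 1, 4, 26 and 52. Adults with GD3 received oral test compound 15 mg once daily plus maintenance IV enzyme replacement for 52 weeks.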

[13] = test system: adults with GD3; test: Ataxia, Scale for Assessment and Rating of Ataxia; type: in vivo, human
[14] = test system: ceramide; test: Ceramide in CSF; type: in vivo, human; conditions: baseline and throughout the study
Summary of the method: as §1

[15] = test system: adults with GD3; test: Safety and tolerability, LEAP trial; type: in vivo, human; conditions: 1 year, 11 patients
Summary of the method: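 Open-label, single-arm study at six centres: 11 adults with GD3 took oral test compound 15 mg once daily with maintenance IV imiglucerase every 2 weeks (stable doses 38.5–125 U/kg). Safety and tolerability were assessed over 52 weeks. No pre-specified statistical testing.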

[16] = Week 4, ~4 h post-dose, 15 mg once daily
[17] = Week 26, ~4 h post-dose, 15 mg once daily
[18] = Week 52, ~4 h post-dose, 15 mg once daily
[19] = after 1 year, patient with low venglustat exposure
[20] = individual patients, baseline to Week 52
[21] = baseline to Week 52, 11 patients
[22] = venglustat in combination with imiglucerase

SMILES: CC(C)(NC(=O)O[C@@H]1CN2CCC1CC2)c1csc(-c2ccc(F)cc2)n1 [Venglustat]
- Vineland II domain scores over time [1]: deteriorated in all domains; also recorded: All domains decreased in normative score
- metabolism by CYP3A [2]: principally metabolized by the CYP3A cytochrome complex
- functional connectivity relative to baseline ([3]; Weeks 26 and 52, patients with venglustat exposure (fMRI Group A)): stronger connectivity
- maximal increased correlation coefficient ([3]; fMRI Group A (nine patients)): 0.19 ± 0.16
- mean plasma glucosylceramide reduction from baseline ([4]; 15 mg once daily, Day 15, healthy volunteers): 74.6%
- safety and tolerability in healthy volunteers ([4]; once-daily dosing of up to 15 mg): favourable safety and tolerability profile
- Emax (plasma glucosylceramide reduction) ([4]; pharmacokinetic-pharmacodynamic modelling after repeated dosing): 80%
- accumulation in plasma after once-daily dosing versus Day 1 ([5]; 4 h post-dose plasma concentrations, 15 mg once daily): ~2 fold
- plasma venglustat concentration, mean (SD) ([5]; Day 1, ~4 h post-dose, 15 mg once daily): 48 (17.5) ng/ml
- plasma venglustat concentration, mean (SD) [5, 16]: 116 (48.1) ng/ml
- plasma venglustat concentration, Patient 9 ([5]; Week 4): 102 ng/mL
- plasma venglustat concentration, mean (SD) [5, 17]: 120 (40.1) ng/ml
- plasma venglustat concentration, Patient 9 ([5]; Week 26): 53.3 ng/mL
- plasma venglustat concentration, mean (SD) [5, 18]: 114 (65.8) ng/ml
- plasma venglustat concentration, Patient 9 ([5]; Week 52): undetectable
- AUC(0-t) ([5]; human, plasma, po, 15 mg): 851 ng·h/mL
- Cmax ([5]; human, plasma, po, 15 mg): 58.1 ng/mL
- Tmax ([5]; human, plasma, po, 15 mg): 2 h
- steady state reached (plasma) ([5]; mean plasma concentrations, Patient 9 excluded, 15 mg once daily): ≤ 4 Week
- CSF venglustat concentration, mean (SD) [6, 16]: 6.63 (2.42) ng/ml
- CSF venglustat concentration, Patient 9 ([6]; Week 4): 3.05 ng/mL
- CSF venglustat concentration, mean (SD) [6, 17]: 6.77 (1.96) ng/ml
- CSF venglustat concentration, Patient 9 ([6]; Week 26): 1.77 ng/mL
- CSF venglustat concentration, mean (SD) [6, 18]: 6.14 (3.44) ng/ml
- CSF venglustat concentration, Patient 9 ([6]; Week 52): undetectable
- steady state reached (CSF) ([6]; mean CSF concentrations, Patient 9 excluded, 15 mg once daily): ≤ 4 Week
- crossing of the blood–brain barrier ([6]; venglustat detectable in CSF 4 h post dose over 1 year (excluding Patient 9)): crossed the blood–brain barrier
- lumbar spine bone mineral density category ([7]; after 1 year, seven patients with data): five patients remained in the same bone density category
- interstitial lung disease ([7]; after 1 year, seven patients with detectable disease at baseline): four improved
- bone marrow burden scores ([7]; during 1 year of treatment, 11 patients): remained in the same severity category in 10 patients
- haemoglobin concentrations, platelet counts, spleen and liver volumes ([7]; throughout 1 year, reference range for healthy persons): remained in this range
- ventricular volume increase, Patient 9 [8, 19]: 9.6%
- whole brain volume reduction, Patient 9 [8, 19]: 1.57%
- change in whole brain volume, Patient 9 ([8]; after 1 year, patient with low-to-undetectable venglustat exposure, baseline 882 951 mm^3): −13894.8 mm^3
- MRI whole brain volume, Percentage change [8, 20]: −0.52% and 0.38% and 0.11% and −1.57% and −0.22% and −0.23% and 0.025% and 0.48% and 0.21%
- regional brain volume change (mean atrophy ± SD), left cuneus ([8]; vMRI Group A, Week 52): 37.2 ± 46.2
- regional brain volume change (mean atrophy ± SD), left entorhinal ([8]; vMRI Group A, Week 52): 34.5 ± 32.1
- regional brain volume change (mean atrophy ± SD), left lingual ([8]; vMRI Group A, Week 52): 50.1 ± 80.0
- regional brain volume change (mean atrophy ± SD), left pericalcarine ([8]; vMRI Group A, Week 52): 18.5 ± 22.0
- regional brain volume change (mean atrophy ± SD), left putamen ([8]; vMRI Group A, Week 52): 94.7 ± 78.7
- regional brain volume change (mean atrophy ± SD), right accumbens area ([8]; vMRI Group A, Week 52): 12.9 ± 9.6
- regional brain volume change (mean atrophy ± SD), right amygdala ([8]; vMRI Group A, Week 52): 60.8 ± 74.9
- regional brain volume change (mean atrophy ± SD), right postcentral ([8]; vMRI Group A, Week 52): 91.7 ± 100.0
- regional brain volume change (mean atrophy ± SD), right putamen ([8]; vMRI Group A, Week 52): 97.8 ± 100.8
- ventricle volume change (mean ± SD) ([8]; vMRI Group A, Week 52): −438 ± 696.9
- median glucosylsphingosine reduction in CSF [9, 21]: 70%
- median glucosylsphingosine reduction in plasma [9, 21]: 56%
- Glucosylsphingosine concentration, CSF, Change [9, 20]: −72 pg/ml and −23.2 pg/ml and −30.2 pg/ml and +75.8 pg/ml and −15.75 pg/ml and −53.5 pg/ml and −9.8 pg/ml and −14.3 pg/ml and −17.3 pg/ml and −32.7 pg/ml and −35.7 pg/ml
- Glucosylsphingosine concentration, CSF, Percentage change [9, 20]: −72% and −48% and −44.7% and +313.2% and −69.7% and −95.5% and −46% and −71.1% and −87.4% and −75.7% and −70.3%
- Glucosylsphingosine concentration, Plasma, Change [9, 20]: −3.2 ng/ml and −18.9 ng/ml and −33 ng/ml and +69 ng/ml and −3.79 ng/ml and −22.5 ng/ml and −6.28 ng/ml and −8.67 ng/ml and −8.07 ng/ml and −4.5 ng/ml and −31.3 ng/ml
- Glucosylsphingosine concentration, Plasma, Percentage change [9, 20]: −56.1% and −50.7% and −41.4% and +43.4% and −60.3% and −57.8% and −71.5% and −59.8% and −47.8% and −23.3% and −64%
- inhibition of glucosylceramide formation [10]: potent and specific inhibitor
- glycolipid accumulation in liver and brain [11]: reduced accumulation of gluco-series glycolipids in the liver and brain
- median survival of treated mice ([11]; increased from 45 days): 60 days
- increase in median survival ([11]; treated mice): 30%
- monosialodihexosylganglioside in CSF on treatment [12]: undetectable in all CSF samples
- total modified SARA score at Week 52, mean ([13]; 11 patients, baseline mean 2.68, scale 0–32): 1.55
- total modified SARA score, mean change from baseline ([13]; Week 52, 95% CI: −2.06 to −0.21): −1.14 points
- patients with slightly improved total modified SARA score [13, 21]: nine patients; also recorded: nine of 11
- ceramide concentrations in CSF [14]: within reference ranges
- adverse event: acne [15]: two events in two patients
- adverse event: back pain [15]: nine events in five patients
- adverse event: diarrhoea [15]: two events in two patients
- adverse event: headache [15]: ten events in six patients
- adverse event: upper respiratory tract infection [15]: two events in two patients
- adverse event: vomiting [15]: two events in two patients
- severity of most adverse events [15]: mild or moderate, transient
- deaths and serious adverse events ([15]; venglustat 15 mg once daily in combination with imiglucerase): no deaths, serious adverse events; also recorded: no deaths or serious adverse events
- discontinuation of study treatment [15, 22]: no patient discontinued
- patients with at least one adverse event [15, 22]: 11
